Results as given in ChEMBL document CHEMBL1799923, “Design, synthesis, and biological activities of closantel analogues: structural promiscuity and its impact on Onchocerca volvulus” (J Med Chem, 2011).
The source made the active and inactive calls.

Experiments:
[1] = biological target: T1, Chitinase (Onchocerca volvulus, UniProt Q25615); assay: Inhibition of Onchocerca volvulus L3 larvae chitinase using 4-methylumbelliferyl-N,N',N''-beta-chitotrioside as a profluorescent substrate after 10 mins by fluorometric analysis
T1 sequence (Q25615 whole entry): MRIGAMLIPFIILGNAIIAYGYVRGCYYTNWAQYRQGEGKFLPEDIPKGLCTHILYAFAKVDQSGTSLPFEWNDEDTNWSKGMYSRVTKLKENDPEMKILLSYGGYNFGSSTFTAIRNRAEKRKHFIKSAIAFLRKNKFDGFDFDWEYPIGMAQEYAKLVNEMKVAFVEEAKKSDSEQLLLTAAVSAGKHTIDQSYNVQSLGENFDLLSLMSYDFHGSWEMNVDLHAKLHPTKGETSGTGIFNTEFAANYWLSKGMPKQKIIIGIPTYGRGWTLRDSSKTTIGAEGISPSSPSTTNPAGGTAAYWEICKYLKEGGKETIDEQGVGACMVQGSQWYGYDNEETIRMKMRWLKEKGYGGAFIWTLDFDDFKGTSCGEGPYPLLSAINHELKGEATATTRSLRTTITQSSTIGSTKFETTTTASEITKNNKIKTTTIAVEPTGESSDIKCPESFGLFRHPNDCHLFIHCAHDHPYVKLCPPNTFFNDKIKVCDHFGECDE
Summary of the method: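 OvCHT1 (1.25 units) with 20 μM 4-methylumbelliferyl-N,N',N''-β-chitotrioside in 200 mM NaCl, 20 mM Na3PO4 (pH 6.0), 1.0 mM EDTA and 0.5% DMSO at 37 °C. Screening used 25 μM compound, with a no-compound blank. Fluorescence increase is read over 10 min (ex 350 nm, em 440 nm). Triplicate reactions.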

[2] = system: Onchocerca ochengi; assay: Antiparasitic activity against Onchocerca ochengi assessed as effect on microfilarial mobility at 10 ug/ml measured every 24 hrs for 120 hrs by inverted microscopic analysis; type: functional
Summary of the method: (§1)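 Microfilariae isolated from cattle skin snips; ≥15 per well cocultured on a confluent monkey kidney epithelial feeder layer in RPMI-1640 complete medium (25 mM HEPES, 5% newborn calf serum, pH 7.4) with compound, 37 °C, 5% CO2, 5 days, no medium change. Motility scored by inverted microscope every 24 h. Viability checked at 120 h. Duplicate wells. Active = 100% motility loss versus control.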

[3] = system: Onchocerca ochengi; assay: Antiparasitic activity against Onchocerca ochengi assessed as effect on microfilarial mobility at 5 ug/ml measured every 24 hrs for 120 hrs by inverted microscopic analysis; type: functional; summary of the method: as §1
[4] = system: Onchocerca volvulus; assay: Antiparasitic activity against Onchocerca volvulus assessed as inhibition of L3 to L4 larval molting at 100 uM after 6 days by using inverted microscopic analysis; type: functional
Summary of the method: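 Cryopreserved O. volvulus L3 larvae thawed at 37 °C, washed in NCTC/IMDM (1:1) with glutamine, penicillin and streptomycin, then set at […] worms per well in complete medium with 20% heat-inactivated FCS. Each well received 1.5 × 10^5 normal PBMCs; 10 wells per treatment, with DMSO and medium controls. Incubated at 37 °C in 5% CO2 for 6 days. Molting is scored by inverted microscopy as L4 larvae plus empty L3 casts.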

[5] = system: Onchocerca volvulus; assay: Antiparasitic activity against Onchocerca volvulus assessed as inhibition of L3 to L4 larval molting at 25 uM after 6 days by using inverted microscopic analysis; type: functional, organism-based
Summary of the method: (§2)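 Cryopreserved L3 thawed at 37 °C and washed. 5–10 larvae per well in complete medium with 20% heat-inactivated FCS plus 1.5 × 10^5 normal PBMCs. 10 wells per treatment. Compounds tested singly or as a 1:1 pair. DMSO and medium controls included. Incubated at 37 °C, 5% CO2. Molting scored on day 6 by inverted microscope as L4 plus empty L3 cast. Reported as percent molting.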

[6] = system: HEK-293T; assay: Protonophoric activity in human HEK293T cells assessed as mitochondrial membrane depolarization at 50 uM after 10 mins by flow cytometric analysis; type: functional, cell-based
Summary of the method: (§3)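 HEK-293T/17 cells were trypsinized and resuspended at 1 × 10^6/mL in PBS. They were exposed to 50 μM compound (valinomycin control 200 nM) for 10 min at 37 °C, then stained with the JC-1 potential probe for 10 min at 37 °C. Cells were washed and analysed by flow cytometry using FL-1 green and FL-2 red channels.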

[7] = system: Onchocerca volvulus; assay: Antiparasitic activity against Onchocerca volvulus assessed as inhibition of L3 to L4 larval molting at 50 uM after 6 days by using inverted microscopic analysis; type: functional, organism-based; summary of the method: as §2
[8] = system: Onchocerca volvulus; assay: Antiparasitic activity against Onchocerca volvulus assessed as larval toxicity at 100 uM after 6 days by using inverted microscopic analysis; type: functional, organism-based
[9] = system: HEK-293T; assay: Protonophoric activity in human HEK293T cells assessed as mitochondrial membrane depolarization at 200 uM after 10 mins by flow cytometric analysis; type: functional, cell-based
Summary of the method: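 HEK-293T/17 cells trypsinized and resuspended at 1 × 10^6 cells/mL in PBS. Compound exposure is 10 min at 37 °C, with valinomycin as the depolarization control. JC-1 is then added for another 10 min at 37 °C. Cells are washed and analysed by flow cytometry in the green (FITC) and red (PE) channels for mitochondrial membrane polarization.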

[10] = system: HEK-293T; assay: Protonophoric activity in human HEK293T cells assessed as mitochondrial membrane depolarization at 50 uM after 10 mins by flow cytometric analysis relative to closantel; type: functional, cell-based; summary of the method: as §3
[11] = system: HEK-293T; assay: Protonophoric activity in human HEK293T cells assessed as mitochondrial membrane depolarization at 50 uM after 10 mins by flow cytometric analysis relative to valinomycin; type: functional, cell-based; summary of the method: as §3

Row | SMILES | IC50 [1] [nM] | motility % at 10 µg/mL [2] [%] | motility % at 5 µg/mL [3] [%] | also measured
1 | O=C(Nc1ccc(Cl)cc1)c1cc(I)cc(I)c1O | 5800 | 0 | 100 | 
2 | O=C(Nc1ccc(Cl)cc1)c1cc(Cl)cc(Cl)c1O | 12400 | 29 | 100 | 
3 | O=C(Nc1ccc(Br)cc1)c1cc(I)cc(I)c1O | 680 | 100 | 100 | 
4 | COc1ccc(NC(=O)c2cc(Br)cc(Br)c2O)cc1 | 5500 | 50 | 100 | 
5 | CC(C)c1ccc(NC(=O)c2cc(I)cc(I)c2O)cc1 | 1600 | 100 | 100 | 
6 | O=C(Nc1ccccc1)c1cc(Br)cc(Br)c1O [METABROMSALAN] |  | 50 | 100 | 
7 | O=C(Nc1ccc(I)cc1)c1cc(I)cc(I)c1O | 630 | 100 | 100 | inhibition [4]: Active; inhibition [5]: inactive; Activity [6]: inactive; inhibition [7]: inactive; Activity [8]: inactive
8 | CC(C)[C@@H]1NC(=O)[C@H](C)OC(=O)[C@@H](C(C)C)NC(=O)[C@@H](C(C)C)OC(=O)[C@H](C(C)C)NC(=O)[C@H](C)OC(=O)[C@@H](C(C)C)NC(=O)[C@@H](C(C)C)OC(=O)[C@H](C(C)C)NC(=O)[C@H](C)OC(=O)[C@@H](C(C)C)NC(=O)[C@@H](C(C)C)OC1=O |  |  |  | Activity [9]: Active
9 | O=C(Nc1ccc(Cl)cc1)c1cc(I)ccc1O |  | 100 | 100 | 
10 | Cc1ccc(NC(=O)c2cc(Br)cc(Br)c2O)cc1 |  | 100 | 100 | 
11 | CC(C)c1cc(C(=O)Nc2ccc(Cl)cc2)c(O)c(C(C)C)c1 |  | 100 | 100 | Activity [10]: Active; inhibition [4]: Active; inhibition [5]: inactive; Activity [11]: Active; inhibition [7]: inactive; Activity [8]: inactive
12 | COc1ccc(NC(=O)c2cc(Cl)cc(Cl)c2O)cc1 |  | 50 | 100 | 
13 | O=C(Nc1ccccc1)c1cc(Cl)cc(Cl)c1O |  | 25 | 100 | 
14 | Cc1ccc(NC(=O)c2cc(I)cc(I)c2O)cc1 | 1700 | 100 | 100 | 
15 | Cc1ccc(NC(=O)c2cc(C(C)C)cc(C(C)C)c2O)cc1 |  | 25 | 50 | 
16 | Cc1cc(C(C#N)c2ccc(Cl)cc2)c(Cl)cc1NC(=O)c1cc(I)cc(I)c1O (stereo not given) [CLOSANTEL] | 1600 | 0 | 100 | Ki [1]: 468 nM; inhibition at 100 µM ([4]; 144 h): 97.6%; Activity [8]: inactive
17 | COc1ccc(NC(=O)c2cc(C(C)C)cc(C(C)C)c2O)cc1 |  | 25 | 50 | 
18 | COc1ccc(NC(=O)c2cc(I)ccc2O)cc1 |  | 100 | 100 | 
19 | Cc1ccc(NC(=O)c2cc(Cl)cc(Cl)c2O)cc1 |  | 50 | 100 | 
20 | O=C(Nc1ccccc1)c1cc(I)cc(I)c1O |  | 100 | 100 | 
21 | CC(C)c1cc(C(=O)Nc2ccccc2)c(O)c(C(C)C)c1 |  | 50 | 100 | 
22 | COc1ccc(NC(=O)c2cc(I)cc(I)c2O)cc1 | 8700 | 100 | 100 | 
23 | O=C(Nc1ccc(F)cc1)c1cc(I)cc(I)c1O | 880 | 100 | 100 | 
24 | O=C(Nc1ccc(Cl)cc1)c1cc(Br)cc(Br)c1O |  | 35 | 100 | 
25 | Cc1ccc(NC(=O)c2cc(I)ccc2O)cc1 |  | 21 | 50 | 
26 | O=C(Nc1ccccc1)c1cc(I)ccc1O |  | 25 | 100 | 
